Measured values from ChEMBL document CHEMBL3259696, “Berberine and its metabolites: relationship between physicochemical properties and plasma levels after administration to human subjects” (J Nat Prod, 2014).
Active and inactive are the calls of the source. The calls are words filed in the database; no cut-off is given here.

What was measured:
[1] = 1-Octanol-water distribution coefficient, log D of the compound at pH 8.6 after 1 week by HPLC-ESIMS/MS analysis; format: physicochemical
Method in brief: (§1)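 Shake-flask partition: analytes started at 0.1 mM in 0.1 M Na phosphate buffer (pH range 4.5 to 9). Buffer solution mixed 1:1 with buffer-presaturated 1-octanol and equilibrated 1 week under continuous stirring at 25 °C. After centrifugation the phases were separated, and the aqueous phase was diluted in mobile phase and quantified by HPLC-ESIMS/MS. LogD calculated from the aqueous-phase concentration.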

[2] = Solubility of the compound in sodium phosphate buffer at pH 6 at 25 degC after 1 week by HPLC-ESIMS/MS analysis; format: physicochemical
Method in brief: (§2)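 Solubility samples in sodium phosphate buffer at each pH were stirred continuously for 1 week at 25 °C. Solutions were passed through 0.45 μm regenerated-cellulose filters, diluted in mobile phase and quantified by HPLC-ESIMS/MS.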

[3] = Solubility of the compound in sodium phosphate buffer at pH 4.5 at 25 degC after 1 week by HPLC-ESIMS/MS analysis; format: physicochemical; method in brief: as §2
[4] = Solubility of the compound in sodium phosphate buffer at pH 8.6 at 25 degC after 1 week by HPLC-ESIMS/MS analysis; format: physicochemical; method in brief: as §2
[5] = 1-Octanol-water distribution coefficient, log D of the compound at pH 6 after 1 week by HPLC-ESIMS/MS analysis; format: physicochemical; method in brief: as §1
[6] = 1-Octanol-water partition coefficient, log P of the compound at pH 4.5 after 1 week by HPLC-ESIMS/MS analysis; format: physicochemical; method in brief: as §1
[7] = 1-Octanol-water distribution coefficient, log D of the compound at pH 7 after 1 week by HPLC-ESIMS/MS analysis; format: physicochemical; method in brief: as §1
[8] = 1-Octanol-water partition coefficient, log P of the compound at pH 6 after 1 week by HPLC-ESIMS/MS analysis; format: physicochemical; method in brief: as §1
[9] = 1-Octanol-water partition coefficient, log P of the compound at pH 8.6 after 1 week by HPLC-ESIMS/MS analysis; format: physicochemical; method in brief: as §1
[10] = 1-Octanol-water partition coefficient, log P of the compound at pH 7 after 1 week by HPLC-ESIMS/MS analysis; format: physicochemical; method in brief: as §1
[11] = Solubility of the compound in sodium phosphate buffer at pH 7 at 25 degC after 1 week by HPLC-ESIMS/MS analysis; format: physicochemical; method in brief: as §2
[12] = Dissociation constant, pKa of the compound; format: physicochemical
Method in brief: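 pKa values predicted in silico for the ionizable groups of the parent and its metabolites, then compared with experimentally obtained values from earlier reports.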

[13] = 1-Octanol-water distribution coefficient, log D of the compound at pH 4.5 after 1 week by HPLC-ESIMS/MS analysis; format: physicochemical; method in brief: as §1
[14] = biological target: Albumin (Bos taurus, UniProt P02769); experiment: Binding affinity to bovine serum albumin by fluorescence quenching assay; format: ADME; details: cattle, isolated protein
Method in brief: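 BSA at 1.0 × 10−5 mol L−1 in Tris-HCl buffer (0.05 M Tris, 0.15 M NaCl, pH 7.4), titrated with quencher from 0 to 2.4 × 10−5 mol L−1 in 0.2 × 10−5 steps at room temperature. Tryptophan emission recorded at 300–500 nm (excitation 295 nm; maximum at 340 nm). Binding constant KB obtained from a modified Stern–Volmer plot, assuming static quenching.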

[15] = test system: Plasma; experiment: Cmax in human plasma assessed as berberrubine at 500 mg, po after 4 hrs by HPLC-ESIMS/MS analysis; format: ADME, organism-based; design: dose 500 mg, route oral; details: in vivo
[16] = test system: Homo sapiens; experiment: Hypolipidemic activity in hypercholesterolemic patient assessed as reduction of total cholesterol level at 15 mg/kg/day administered for 3 months measured every month during compound treatment; format: functional, organism-based
[17] = Cmax at steady state in hypercholesterolemic patient at 15 mg/kg administered for 3 months by HPLC-ESIMS/MS analysis; format: ADME, organism-based; design: dose 15 mg/kg; details: human, in vivo
[18] = test system: Plasma; experiment: Plasma concentration in human assessed as berberrubine at 500 mg, po after 24 hrs by HPLC-ESIMS/MS analysis; format: ADME, organism-based; details: in vivo
[19] = Tmax in human at 500 mg, po by HPLC-ESIMS/MS analysis; format: ADME, organism-based; details: in vivo
[20] = Dissociation constant, acidic pKa of the compound; format: physicochemical
[21] = test system: Homo sapiens; experiment: Hypolipidemic activity in hypercholesterolemic patient assessed as reduction of LDL cholesterol level at 15 mg/kg/day administered for 3 months measured every month during compound treatment; format: functional, organism-based
[22] = Dissociation constant, basic pKa of the compound; format: physicochemical
[23] = Cmax in human plasma at 500 mg, po by HPLC-ESIMS/MS analysis; format: ADME, organism-based; design: dose 500 mg, route oral
[24] = test system: Homo sapiens; experiment: Tmax in human assessed as demethyleneberberin at 500 mg, po by HPLC-ESIMS/MS analysis; format: ADME, organism-based; details: in vivo
[25] = test system: Plasma; experiment: Cmax in human plasma assessed as jatrorrhizine at 500 mg, po by HPLC-ESIMS/MS analysis; format: ADME, organism-based; design: dose 500 mg, route oral; details: in vivo
[26] = test system: Homo sapiens; experiment: Effect on total triglyceride level in hypercholesterolemic patient at 15 mg/kg/day administered for 3 months measured every month during compound treatment; format: functional, organism-based
[27] = test system: Homo sapiens; experiment: Cmax at steady state in hypercholesterolemic patient assessed as demethyleneberberin at 15 mg/kg/day administered for 3 months by HPLC-ESIMS/MS analysis; format: ADME, organism-based; design: dose 15 mg/kg/day; details: in vivo
[28] = test system: Homo sapiens; experiment: Cmax at steady state in hypercholesterolemic patient assessed as jatrorrhizine at 15 mg/kg/day administered for 3 months by HPLC-ESIMS/MS analysis; format: ADME, organism-based; design: dose 15 mg/kg/day; details: in vivo
[29] = test system: Homo sapiens; experiment: Effect on HDL cholesterol level in hypercholesterolemic patient at 15 mg/kg/day administered for 3 months measured every month during compound treatment; format: functional, organism-based
[30] = test system: Homo sapiens; experiment: Cmax at steady state in hypercholesterolemic patient assessed as berberrubine at 15 mg/kg/day administered for 3 months by HPLC-ESIMS/MS analysis; format: ADME, organism-based; design: dose 15 mg/kg/day; details: in vivo
[31] = test system: Homo sapiens; experiment: Tmax in human assessed as jatrorrhizine at 500 mg, po by HPLC-ESIMS/MS analysis; format: ADME, organism-based; details: in vivo
[32] = test system: Plasma; experiment: Cmax in human plasma assessed as demethyleneberberin at 500 mg, po by HPLC-ESIMS/MS analysis; format: ADME, organism-based; design: dose 500 mg, route oral; details: in vivo

Albumin, sequence (P02769 whole entry): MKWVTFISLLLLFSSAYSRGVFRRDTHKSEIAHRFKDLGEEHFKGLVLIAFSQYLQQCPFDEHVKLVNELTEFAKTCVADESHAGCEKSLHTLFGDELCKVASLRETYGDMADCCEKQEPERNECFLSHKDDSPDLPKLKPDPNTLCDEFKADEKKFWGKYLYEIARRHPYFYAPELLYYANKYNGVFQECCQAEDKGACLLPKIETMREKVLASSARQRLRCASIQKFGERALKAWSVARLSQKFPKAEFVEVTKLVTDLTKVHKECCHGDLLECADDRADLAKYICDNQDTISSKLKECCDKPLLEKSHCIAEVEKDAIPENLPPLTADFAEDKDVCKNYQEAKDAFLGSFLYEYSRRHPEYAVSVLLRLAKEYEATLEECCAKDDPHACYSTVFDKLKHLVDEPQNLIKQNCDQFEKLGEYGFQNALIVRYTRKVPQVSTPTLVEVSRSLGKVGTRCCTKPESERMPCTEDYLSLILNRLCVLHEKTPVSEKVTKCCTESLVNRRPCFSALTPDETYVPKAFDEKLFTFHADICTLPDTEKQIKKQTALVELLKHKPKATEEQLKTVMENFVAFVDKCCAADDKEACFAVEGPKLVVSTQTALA

| logD at 168 h [1] | solubility at 168 h [2] [mM] | solubility at 168 h [3] [mM] | solubility at 168 h [4] [mM] | logD at 168 h [5] | logD at 168 h [6] | logD at 168 h [7] | logD at 168 h [8] | logD at 168 h [9] | logD at 168 h [10] | solubility at 168 h [11] [mM] | pKa [12] | logD at 168 h [13] | Kb [14] [×10³ L/mol] | Compound | further results |
| --- | --- | --- | --- | --- | --- | --- | --- | --- | --- | --- | --- | --- | --- | --- | --- |
| -0.3 | 0.2 | 0.2 | 6.5 | -1.1 | -1.1 | -1.1 | -1.1 | -0.5 | -1.1 | 3.7 | 9.4 | -1.1 | 1.98 | COc1ccc2cc3[n+](cc2c1OC)CCc1cc(O)c(O)cc1-3.[Cl-] |  |
| 4.6 |  |  |  | 1.8 | 0.6 | 2.9 | 1.3 | 1.6 | 1.5 |  |  | 0.7 |  | COc1ccc2cc3n(cc-2c1=O)CCc1cc2c(cc1-3)OCO2 |  |
| 4.6 | 2 | 4.2 | 0.5 | 1.4 | -0.02 | 2.5 | 0.9 | 1.6 | 1.1 | 1 | 5 | 0.01 | 1.51 | COc1ccc2cc3[n+](cc2c1O)CCc1cc2c(cc1-3)OCO2.[Cl-] [BERBERRUBINE CHLORIDE] |  |
| -1.2 | 7.6 | 8.2 | 9.6 | -1.2 | -1.2 | -1.2 | -1.2 | -1.2 | -1.2 | 9 |  | -1.2 | 3.37 | COc1ccc2cc3[n+](cc2c1OC)CCc1cc2c(cc1-3)OCO2.[Cl-] [BERBERINE CHLORIDE] | Cmax [15]: 1.4 nM; Activity [16]: Active; Cmax at 3 months [17]: 4 nM; concentration [18]: 0.15 nM; Tmax [19]: 1 h; pKa [20]: 2.47; Activity [21]: Active; pKa [22]: 15.7; Cmax [23]: 0.07 nM; Tmax [24]: 1 h; Cmax [25]: 0.13 nM; Activity [26]: inactive; Cmax [27]: 1.7 nM; Cmax [28]: 5.6 nM; Activity [29]: inactive; Cmax [30]: 6.7 nM; Tmax [31]: 2 h; Cmax [32]: 0.14 nM |

| Compound | logD at 168 h [1] | solubility at 168 h [2] [mM] | solubility at 168 h [3] [mM] | solubility at 168 h [4] [mM] | logD at 168 h [5] | logD at 168 h [6] | logD at 168 h [7] | logD at 168 h [8] | logD at 168 h [9] | logD at 168 h [10] | solubility at 168 h [11] [mM] | pKa [12] | logD at 168 h [13] | Kb [14] [×10³ L/mol] | further results |
| --- | --- | --- | --- | --- | --- | --- | --- | --- | --- | --- | --- | --- | --- | --- | --- |
| COc1cc2c(cc1O)CC[n+]1cc3c(OC)c(OC)ccc3cc1-2.[Cl-] [JATRORRHIZINE CHLORIDE] | 0.6 | 1.3 | 1.5 | 12.2 | -1.5 | -1.5 | -1.2 | -1.5 | 0.1 | -1.2 | 12.4 | 9.6 | -1.5 | 1.73 |  |
